Here are results for eleven compounds from ChEMBL document CHEMBL1133408, “5-Arylamino-2-methyl-4,7-dioxobenzothiazoles as inhibitors of cyclin-dependent kinase 4 and cytotoxic agents” (Bioorg Med Chem Lett, 2000).

≈ marks a conversion by molar mass, not a printed value.

By IC50 is commonly meant the midpoint of a concentration-inhibition curve.

In assay [1] the test system is A549. The experiment in a line: Inhibition of A549 cancer cell proliferation. Type of assay: functional, cell-based. Particulars: Homo sapiens. Summed up:
(§1)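 Cytotoxicity measured by sulforhodamine B (SRB) assay following NCI protocols. Human tumour cell lines: A 549 (non-small cell lung, from NCI), Col 1 (human colon carcinoma, from University of Illinois at Chicago surgical oncology), HL-60 (myeloid leukaemia, from ATCC) and HepG2 (hepatocarcinoma, from ATCC).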

For assay [2], the target named is Cyclin-dependent kinase 2 (Homo sapiens, UniProt P24941). In words: Inhibition of Cyclin-dependent kinase 2 (CDK2/cyclin A).
Assay [3] concerns COLO1. In words: Inhibition of Col1 cancer cell proliferation. Type of assay: functional, cell-based, Homo sapiens. A digest of the protocol: as §1
Assay [4] concerns the target Cyclin-dependent kinase 4 (Homo sapiens, UniProt P11802). In words: Inhibition of Cyclin-dependent kinase 4 (CDK4/cyclin Dl).
Assay [5] has as its system HL-60. The experiment in a line: Inhibition of HL60 cancer cell proliferation. Type of assay: functional, cell-based, Homo sapiens. A digest of the protocol:
as §1

The test system of assay [6] is HepG2. The experiment in a line: Inhibition of HepG2 cancer cell proliferation. Type of assay: functional, cell-based. To be noted: Homo sapiens. Summed up:
as §1

Setting [7] is: Homo sapiens, COLO1, read-out: IC50.
The mark [8] stands for this setting: Homo sapiens, HL-60, read-out: IC50.

Cyclin-dependent kinase 4, sequence (P11802 whole entry): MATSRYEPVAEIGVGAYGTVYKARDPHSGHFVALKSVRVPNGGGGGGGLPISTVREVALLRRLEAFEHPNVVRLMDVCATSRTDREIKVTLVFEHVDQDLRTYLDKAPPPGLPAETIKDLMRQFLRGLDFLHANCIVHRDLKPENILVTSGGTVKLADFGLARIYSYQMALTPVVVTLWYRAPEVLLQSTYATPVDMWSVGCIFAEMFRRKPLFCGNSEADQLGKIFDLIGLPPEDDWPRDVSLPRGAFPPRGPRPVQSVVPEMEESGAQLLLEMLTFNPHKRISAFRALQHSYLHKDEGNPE

On to `Cc1nc2c(s1)C(=O)C=C(Nc1ccc(O)cc1)C2=O`, for which the half-inhibitory concentration (IC50) in assay [1] was 0.7 µg/mL (≈ 2.44 µM); in assay [2], greater than 200 µM; in assay [3] (setting [7]) it was 1.85 µg/mL (≈ 6.46 µM); in assay [4] it was 6.7 µM; in assay [5] (setting [8]), 0.26 µg/mL (≈ 0.908 µM); in assay [6] it was 1.36 µg/mL (≈ 4.75 µM).

With `Cc1nc2c(s1)C(=O)C=C(Nc1ccc(Br)cc1)C2=O`, the IC50 in assay [1] was 3.6 µg/mL (≈ 10.3 µM); in assay [2], greater than 200 µM; in assay [3] (setting [7]) it was 6.57 µg/mL (≈ 18.8 µM); in assay [4], 6.7 µM; in assay [5] (setting [8]), 0.28 µg/mL (≈ 0.802 µM); in assay [6] it was 2.78 µg/mL (≈ 7.96 µM).

Regarding `Cc1nc2c(s1)C(=O)C=C(Nc1ccc(I)cc1)C2=O`, the 50% inhibitory concentration (IC50) was 2.08 µg/mL (≈ 5.25 µM) in assay [1]; greater than 200 µM in assay [2]; 2.08 µg/mL (≈ 5.25 µM) in assay [3] (setting [7]); 3 µM in assay [4]; 0.24 µg/mL (≈ 0.606 µM) in assay [5] (setting [8]); 1.95 µg/mL (≈ 4.92 µM) in assay [6].

In the case of `COc1ccc(NC2=CC(=O)c3sc(C)nc3C2=O)cc1`, the 50% inhibitory concentration (IC50) is 1.65 µg/mL (≈ 5.49 µM) in assay [1]; greater than 200 µM in assay [2]; 2.01 µg/mL (≈ 6.69 µM) in assay [3] (setting [7]); 5.6 µM in assay [4]; 0.27 µg/mL (≈ 0.899 µM) in assay [5] (setting [8]); 1.39 µg/mL (≈ 4.63 µM) in assay [6].

Regarding `Cc1ccc(NC2=CC(=O)c3sc(C)nc3C2=O)cc1`, the IC50 in assay [1] was 0.61 µg/mL (≈ 2.15 µM); in assay [2] it was greater than 200 µM; in assay [3] (setting [7]), 1.08 µg/mL (≈ 3.8 µM); in assay [4], 6 µM; in assay [5] (setting [8]) it was 0.3 µg/mL (≈ 1.06 µM).

Turning to `Cc1nc2c(s1)C(=O)C=C(Nc1ccccc1)C2=O`, the IC50 was 0.64 µg/mL (≈ 2.37 µM) in assay [1]; greater than 200 µM in assay [2]; 1.93 µg/mL (≈ 7.14 µM) in assay [3] (setting [7]); 6 µM in assay [4]; 0.28 µg/mL (≈ 1.04 µM) in assay [5] (setting [8]); 1.3 µg/mL (≈ 4.81 µM) in assay [6].

As to `Cc1nc2c(s1)C(=O)C=C(Nc1ccc(Cl)cc1)C2=O`, the half-inhibitory concentration (IC50) is 3.6 µg/mL (≈ 11.8 µM) in assay [1]; greater than 200 µM in assay [2]; 20 µg/mL (≈ 65.6 µM) in assay [3] (setting [7]); 7 µM in assay [4]; 0.33 µg/mL (≈ 1.08 µM) in assay [5] (setting [8]); 3.23 µg/mL (≈ 10.6 µM) in assay [6].

Take `Cc1nc2c(s1)C(=O)C=C(Nc1ccc(F)cc1)C2=O`: the IC50 was 1.69 µg/mL (≈ 5.86 µM) in assay [1]; greater than 200 µM in assay [2]; 1.94 µg/mL (≈ 6.73 µM) in assay [3] (setting [7]); 6.3 µM in assay [4]; 0.23 µg/mL (≈ 0.798 µM) in assay [5] (setting [8]); 1.51 µg/mL (≈ 5.24 µM) in assay [6].

Take `CCOc1ccc(NC2=CC(=O)c3sc(C)nc3C2=O)cc1`: the half-inhibitory concentration (IC50) in assay [1] was 1.76 µg/mL (≈ 5.6 µM); in assay [2], greater than 200 µM; in assay [3] (setting [7]), 2.09 µg/mL (≈ 6.65 µM); in assay [4] it was 20 µM; in assay [5] (setting [8]), 0.29 µg/mL (≈ 0.922 µM); in assay [6], 1.53 µg/mL (≈ 4.87 µM).

Turning to `Cn1cnc2c(NCc3ccccc3)nc(NCCO)nc21` [OLOMOUCINE], the results for the half-inhibitory concentration (IC50) in assay [1], in assay [3] (setting [7]) and in assay [5] (setting [8]) were 57 µg/mL (≈ 191 µM), 87 µg/mL (≈ 292 µM) and 50 µg/mL (≈ 168 µM), respectively.

With CISPLATIN, the IC50 worked out at 1.38 µg/mL in assay [3] (colo1) and 0.7 µg/mL in assay [5] (hl-60).
